Hits are enriched below; roughly 2.9% of the tested compounds scored in any of these assays.
OX1R antag-1 = antagonists of human orexin 1 receptor (OX1R). O43613. OX1R-expressing cells, FRET antagonist read-out. inhibition, % at 6.6 µM. actives 1.8% (n = 330,000). AID 485270; in the data active = inhibition mostly above about 38%, no sharp cut-off; inactive = mostly below about 40%;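 note: 0% = agonist challenge alone and 100% = reference antagonist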
Target sequence (O43613 whole entry, looked up): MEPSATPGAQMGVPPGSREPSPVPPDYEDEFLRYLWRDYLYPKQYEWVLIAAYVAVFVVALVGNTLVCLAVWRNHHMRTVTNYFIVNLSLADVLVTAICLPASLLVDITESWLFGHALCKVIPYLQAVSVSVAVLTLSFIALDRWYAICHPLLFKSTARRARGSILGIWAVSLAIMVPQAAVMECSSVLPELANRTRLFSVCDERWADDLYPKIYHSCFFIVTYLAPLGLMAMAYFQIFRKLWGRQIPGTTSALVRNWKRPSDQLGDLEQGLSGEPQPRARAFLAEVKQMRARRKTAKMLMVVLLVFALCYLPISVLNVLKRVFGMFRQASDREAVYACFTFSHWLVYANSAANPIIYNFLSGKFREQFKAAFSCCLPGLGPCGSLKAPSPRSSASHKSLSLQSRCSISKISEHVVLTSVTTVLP
M1 PAM parental = counter-screen for M1 PAMs: effect in parental CHO-K1 cells | ATP EC20, Fluo-8 calcium fluorescence; 0% at ATP EC20, 100% at ATP max | activation, % at 3 µM | AID 602247 | actives 0.02% (n = 360,000);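 active = activation above the run cutoff, the mean activation of all test compounds plus 3 SD, cut at about 40% in these data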;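 note: peak over basal fluorescence ratio in a 140 s read after ATP addition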
CHO-K1 Ca ag = counter-screen for M1 agonists: effect in parental CHO-K1 cells; Fluo-8 calcium fluorescence; scaled to maximal ATP response, vehicle zero; activation, % at 3 µM; actives 0.48% (n = 360,000); in the data active = activation above about 15%;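 note: untransfected CHO-K1 host cells lacking M1 receptor as counterscreen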
OX1R antag-2 = human HCRTR1 antagonism. actives 0.43% (n = 330,000). CHO/OX1R cells, Fluo-8 calcium fluorescence, orexin A. inhibition, % at 5 µM. AID 434989;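 active = inhibition above its plate's threshold, mean inhibition of all tested compounds on the plate plus 3 SD, cut at about 37% in these data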;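 note: 0% = orexin A challenge wells and 100% = SB-334867-A antagonist wells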
CHO parental Ca = signal in parental CHO cells, OX1R antagonist counter-screen. inhibition, % at 5.6 µM. parental CHO-K1, ATP-induced calcium, Fluo-8 fluorescence. actives 0.63% (n = 330,000). AID 463079;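 active = inhibition above that plate's mean sample inhibition plus 3 SD, cut at about 26% in these data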;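 note: 0% = ATP-challenged DMSO wells and 100% = DMSO wells without ATP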
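Measured by: calcium-sensitive Fluo-8 fluorescence / Test system: CHO parental line / Controls: ATP-challenged DMSO wells low, unchallenged DMSO wells high / Measure: % inhibition / Compound: single nominal dose of 5.6 µM per compound / Replicates: single well per compound, no replicates / Reagent: ATP as calcium-mobilizing challenge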
CHO-K1 Ca antag = nonselective inhibitor or artifact in parental CHO-K1 cells. inhibition, % at 3 µM. actives 0.6% (n = 360,000). AID 602250. ATP-induced calcium, Fluo-8 fluorescence;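 active = inhibition above a per-plate cutoff, the plate's mean sample inhibition plus 3 SD, cut at about 24% in these data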;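 note: 0% = DMSO plus EC80 ATP and 100% = DMSO alone without ATP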
OX1R HTRF conf = confirmation of human orexin 1 receptor antagonists, HTRF format; actives 49% (n = 1,800); OX1R-expressing cells, HTRF antagonist assay; inhibition, % at 6.6 µM; shares compounds with OX1R antag-1; in the data active = inhibition above about 55%;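 note: CHO cells expressing OX1R stimulated with orexin A at about EC80; 0% = agonist challenge alone and 100% = reference antagonist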
CHO-K1 HTRF cnt = counter-screen for OX1R antagonists: effect in parental CHO-K1 cells; shares compounds with OX1R antag-1; HTRF counterscreen; inhibition, % at 6.6 µM; actives 48% (n = 1,800); AID 493232; in the data active = inhibition above about 17%;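 note: 0% = agonist challenge with vehicle and 100% = vehicle alone without agonist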
Starred values were filed as active, the others as inactive.

How did Cc1ccc2nc(-c3cccc(SC4CCCCC4)c3)c(NCc3ccccc3)n2c1 do in these assays?
OX1R antag-1: 11; M1 PAM parental: 12; CHO-K1 Ca ag: 0; OX1R antag-2: 16; CHO parental Ca: -13; CHO-K1 Ca antag: -7

Results for CC1CCCN(C2=C(NS(=O)(=O)c3ccc(Br)cc3)C(=O)c3ccccc3C2=O)C1 (stereo not drawn) ?
OX1R antag-1: 41; M1 PAM parental: -7; CHO-K1 Ca ag: 0; OX1R antag-2: -32; CHO parental Ca: -8; CHO-K1 Ca antag: -5

Results for Cc1[nH]n(-c2ccccc2)c(=O)c1/C=N/Nc1nncc(-c2ccccc2)n1 ?
OX1R antag-1: 80*; M1 PAM parental: 11; CHO-K1 Ca ag: 1; OX1R antag-2: 2; CHO parental Ca: -14; CHO-K1 Ca antag: -18; OX1R HTRF conf: 24; CHO-K1 HTRF cnt: 10

How did COC(=O)C(=N/Nc1ccccc1C(=O)OC)/C(C)=N/O do in these assays?
OX1R antag-1: 21; M1 PAM parental: 5; CHO-K1 Ca ag: 0; OX1R antag-2: -7; CHO parental Ca: -19; CHO-K1 Ca antag: -17

How did CC1CCN(S(=O)(=O)c2ccc([N+](=O)[O-])cc2)CC1 do in these assays?
OX1R antag-1: 30; M1 PAM parental: 7; CHO-K1 Ca ag: 5; OX1R antag-2: -13; CHO parental Ca: 1; CHO-K1 Ca antag: -4

What do the screens show for `CC1CC(C)CN(C(=O)c2ccc(S(=O)(=O)N3CCCC3)cc2)C1` (stereo not drawn)?
OX1R antag-1: 8; M1 PAM parental: 1; CHO-K1 Ca ag: 1; OX1R antag-2: -2; CHO parental Ca: 1; CHO-K1 Ca antag: -8

Results for O=C(O)c1c2c(nc3ccccc13)/C(=C/c1c(F)cccc1F)CCC2 ?
OX1R antag-1: 113*; M1 PAM parental: -5; CHO-K1 Ca ag: 1; OX1R antag-2: 9; CHO parental Ca: 1; CHO-K1 Ca antag: -10; OX1R HTRF conf: 45; CHO-K1 HTRF cnt: 18*

How did COC(=O)c1c(C)[nH]c(C(=O)C(C)OC(=O)C2CC(=O)N(CCc3ccccc3)C2)c1C (stereo not drawn) do in these assays?
OX1R antag-1: 9; M1 PAM parental: 0; CHO-K1 Ca ag: 3; OX1R antag-2: -15; CHO parental Ca: -18; CHO-K1 Ca antag: -17

How did c1ccc(N2CCN(c3ncnc4c3oc3ccccc34)CC2)cc1 do in these assays?
OX1R antag-1: 90*; M1 PAM parental: 14; CHO-K1 Ca ag: 5; OX1R antag-2: 26; CHO parental Ca: -21; CHO-K1 Ca antag: -11; OX1R HTRF conf: 65*; CHO-K1 HTRF cnt: -28

What do the screens show for `Cn1c(O)c(N=NC(=O)CNC(=O)c2ccco2)c2ccccc21`?
OX1R antag-1: 79*; M1 PAM parental: -8; CHO-K1 Ca ag: 1; OX1R antag-2: -5; CHO parental Ca: -13; CHO-K1 Ca antag: 6; OX1R HTRF conf: 39; CHO-K1 HTRF cnt: 48*

What do the screens show for `Cc1nc2ccc([N+](=O)[O-])cc2nc1C`?
OX1R antag-1: 112*; M1 PAM parental: 17; CHO-K1 Ca ag: 2; OX1R antag-2: 4; CHO parental Ca: -4; CHO-K1 Ca antag: -18; OX1R HTRF conf: 68*; CHO-K1 HTRF cnt: 81*

What do the screens show for `COc1ccc(CCNC(=O)Nc2nc(C(N)Cc3ccccc3)cs2)cc1OC` (stereo not drawn)?
M1 PAM parental: 23; CHO-K1 Ca ag: 2; CHO-K1 Ca antag: -13

How did CCCNC(=O)C(NS(=O)(=O)c1cccc2nsnc12)c1ccccc1 (stereo not drawn) do in these assays?
OX1R antag-1: 98*; M1 PAM parental: 2; CHO-K1 Ca ag: 0; OX1R antag-2: -31; CHO parental Ca: -20; CHO-K1 Ca antag: 2; OX1R HTRF conf: 64*; CHO-K1 HTRF cnt: 36*

Results for Cn1c(CNC(=O)CNC(=O)Cc2ccccc2)cc(=O)n(C)c1=O ?
OX1R antag-1: 11; M1 PAM parental: 0; CHO-K1 Ca ag: 1; OX1R antag-2: -6; CHO parental Ca: 1; CHO-K1 Ca antag: -9

What do the screens show for `O=C(CSc1ncnc2nc[nH]c12)c1ccc2ccccc2c1`?
OX1R antag-1: 84*; M1 PAM parental: 4; CHO-K1 Ca ag: 7; OX1R antag-2: 23; CHO parental Ca: -2; CHO-K1 Ca antag: -6; OX1R HTRF conf: 34; CHO-K1 HTRF cnt: -1

Results for Cc1ccc(NS(=O)(=O)c2c(C)[nH]c(C)c2C(=O)N2CCCCC2)c(Br)c1 ?
OX1R antag-1: 19; M1 PAM parental: 6; CHO-K1 Ca ag: 0; OX1R antag-2: -10; CHO parental Ca: -13; CHO-K1 Ca antag: -6

How did Cc1ccc(OCCSc2nc3ncnc(N)c3[nH]2)cc1 do in these assays?
OX1R antag-1: 99*; M1 PAM parental: 14; CHO-K1 Ca ag: 1; OX1R antag-2: -21; CHO parental Ca: -10; CHO-K1 Ca antag: -11; OX1R HTRF conf: 22; CHO-K1 HTRF cnt: -2

How did CC(=O)c1c(C)n([O-])c2cc(F)c(F)cc2[n+]1=O do in these assays?
OX1R antag-1: 81*; M1 PAM parental: 18; CHO-K1 Ca ag: 1; OX1R antag-2: -2; CHO parental Ca: -12; CHO-K1 Ca antag: -13; OX1R HTRF conf: 67*; CHO-K1 HTRF cnt: 54*

Results for COC(=O)c1c(NC(=O)c2ccco2)sc2c1C(C(=O)OC)CC2 (stereo not drawn) ?
OX1R antag-1: 80*; M1 PAM parental: 10; CHO-K1 Ca ag: 1; OX1R antag-2: -1; CHO parental Ca: -29; CHO-K1 Ca antag: 0; OX1R HTRF conf: 62*; CHO-K1 HTRF cnt: -6

How did Cc1c(Cl)c([N+](=O)[O-])nn1CCCC(=O)N(Cc1ccccc1)Cc1ccccc1 do in these assays?
OX1R antag-1: 84*; M1 PAM parental: 18; CHO-K1 Ca ag: 1; OX1R antag-2: 23; CHO parental Ca: -16; CHO-K1 Ca antag: -3; OX1R HTRF conf: 85*; CHO-K1 HTRF cnt: 4

Results for Nc1[nH]ncc1-c1ccc(F)cc1 ?
OX1R antag-1: 6; M1 PAM parental: 24; CHO-K1 Ca ag: 0; OX1R antag-2: 2; CHO parental Ca: -6; CHO-K1 Ca antag: -11

Results for CC1CC1C(=O)OCC(=O)NC(=O)c1ccc(C(C)(C)C)cc1 (stereo not drawn) ?
OX1R antag-1: 10; M1 PAM parental: 13; CHO-K1 Ca ag: 0; OX1R antag-2: -22; CHO parental Ca: -7; CHO-K1 Ca antag: -7

What do the screens show for `COc1ccc2cc3cc(C(=O)NCCN4CCN(Cc5ccccc5)CC4)oc3nc2c1`?
OX1R antag-1: 61; M1 PAM parental: 3; CHO-K1 Ca ag: 0; OX1R antag-2: -38; CHO parental Ca: -33; CHO-K1 Ca antag: -6

What do the screens show for `CC(C)CC(Nc1ncnc2scc(-c3ccccc3)c12)C(=O)O` (stereo not drawn)?
OX1R antag-1: 16; M1 PAM parental: 10; CHO-K1 Ca ag: 0; OX1R antag-2: -3; CHO parental Ca: -7; CHO-K1 Ca antag: -16

High-throughput results (PubChem BioAssay)
